KDM4C inh – blocks human GASC-1 (KDM4C) demethylase activity; Q9H3R0; GST-KDM4C 2-372, H3K9me3 peptide, LANCE TR-FRET; inhibition, % at 12.5 µM; 96,000 tested, 0.15% active; AID 720574;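 active = mean replicate inhibition above about 25%, with at least 55% of replicates also reaching it, limit read from the data, passing the limit was not always enough; inconclusive = only one of those two conditions met; inactive = neither condition met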
Target sequence (Q9H3R0 2-372 limits assumed): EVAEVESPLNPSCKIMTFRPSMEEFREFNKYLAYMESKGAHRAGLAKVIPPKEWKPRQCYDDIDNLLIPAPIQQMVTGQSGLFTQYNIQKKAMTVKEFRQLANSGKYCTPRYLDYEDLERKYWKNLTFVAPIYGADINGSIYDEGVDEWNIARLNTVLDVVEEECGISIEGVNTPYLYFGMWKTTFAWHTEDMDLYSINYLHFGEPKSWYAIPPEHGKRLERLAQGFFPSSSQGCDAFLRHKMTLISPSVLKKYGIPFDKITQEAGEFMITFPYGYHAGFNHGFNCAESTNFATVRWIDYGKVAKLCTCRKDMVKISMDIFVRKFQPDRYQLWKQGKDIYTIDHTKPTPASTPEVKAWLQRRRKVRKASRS
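reagent = H3K9me3 peptide substrate, Fe(II), 2-oxoglutarate | system = GST-tagged GASC-1 (JMJD2C) catalytic fragment, aa 2-372 | amount = enzyme final amount 10 nM | read-out = Fall in 671/618 emission ratio as inhibition | medium = HEPES buffer, pH 7.5, plus ascorbate | schedule = 30 min reaction, 60 min detection, RT | measured by = LANCE TR-FRET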
T cruzi growth-1 – blocks T. cruzi growth in NIH3T3 culture; T. cruzi beta-gal in NIH3T3, GalScreen luminescence, 90 h; inhibition, % at 8.34 µM; 77,000 tested, 5.9% active; AID 624255;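 active = mean inhibition above about 93%, with at least 55% of replicates each passing it, limit read from the data, passing the limit was not always enough; inconclusive = only one of those two conditions holds; inactive = neither condition holds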
IDH1 R132H inh – blocks human IDH1 R132H reductase activity; AID 624101; O75874; diaphorase/resazurin fluorescence, 60 min; 70,000 tested, 0.18% active; inhibition, % at 10 µM; in the data active = inhibition above about 34%; inconclusive = no clear call, values can overlap the other calls; inactive = below about 11%
Target sequence (O75874 whole entry R132H): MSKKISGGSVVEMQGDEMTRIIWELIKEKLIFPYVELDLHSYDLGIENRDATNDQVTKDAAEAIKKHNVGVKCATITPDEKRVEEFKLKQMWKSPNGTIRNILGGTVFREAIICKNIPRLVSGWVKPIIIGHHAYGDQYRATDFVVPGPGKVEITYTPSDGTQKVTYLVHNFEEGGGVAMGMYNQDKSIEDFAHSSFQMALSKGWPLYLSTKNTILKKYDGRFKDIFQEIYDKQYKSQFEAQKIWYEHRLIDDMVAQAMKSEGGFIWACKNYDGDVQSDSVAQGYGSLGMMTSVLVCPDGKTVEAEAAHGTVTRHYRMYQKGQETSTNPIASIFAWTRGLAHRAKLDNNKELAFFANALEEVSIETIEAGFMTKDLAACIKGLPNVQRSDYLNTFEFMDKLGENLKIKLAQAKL
T cruzi growth-2 – inhibitors of T. cruzi proliferation | 5,600 tested, 72% active | T. cruzi beta-gal in NIH3T3, GalScreen luminescence, 90 h | AID 651739 | shares compounds with T cruzi growth-1 | inhibition, % at 8.35 µM;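 active = mean replicate inhibition above about 95% and at least 55% of replicates individually reaching it, limit read from the data; inconclusive = only one of the two criteria is met; inactive = neither criterion is met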
T cruzi growth-3 – blocks T. cruzi growth in NIH3T3 host cells; T. cruzi beta-gal in NIH3T3, GalScreen luminescence, 90 h; 5,600 tested, 21% active; inhibition, % at 2.09 µM; AID 651740; shares compounds with T cruzi growth-1;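 active = mean inhibition above about 95%, with at least 55% of replicates also reaching it, limit read from the data; inconclusive = meets just one of the two conditions; inactive = meets neither condition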
3T3 cytotox – kills mouse NIH/3T3 fibroblasts. shares compounds with T cruzi growth-1. NIH/3T3 viability, CellTiter-Glo ATP luminescence, 90 h. cytotoxicity (signal decrease), % at 8.35 µM. 5,600 tested, 14% active. AID 651742;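 active = mean signal decrease across replicates above about 35% based on untreated-well scatter, with enough replicates individually passing, limit read from the data; inconclusive = no rule stated though some were filed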
3T3 cytotox 2 – cytotoxicity in mouse NIH/3T3 fibroblasts. shares compounds with T cruzi growth-1. NIH/3T3 viability, CellTiter-Glo ATP luminescence, 90 h. inhibition, % at 24.9 µM. 5,600 tested, 56% active;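 active = mean loss of cell viability signal at or above a set limit, and enough replicates individually reaching it; inconclusive = meets only the mean limit or only the replicate share; inactive = meets neither condition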
Hits are given with their value; 0 = inactive; ? = inconclusive; - = no result shown. Shown is part of a subset that was picked to be rich in hits.

SMILES | KDM4C inh | T cruzi growth-1 | IDH1 R132H inh | T cruzi growth-2 | T cruzi growth-3 | 3T3 cytotox | 3T3 cytotox 2
C[C@@H]1CN([C@H](C)CO)C(=O)CCCn2nncc2CO[C@H]1CN(C)Cc1ccc(C(=O)Nc2ccccc2N)cc1 | 0 | 109 | - | 101 | 0 | 0 | 31
O=C(CC1(O)C(=O)N(Cc2ccccc2)c2ccc(Br)cc21)c1ccccc1[N+](=O)[O-] (configuration not stated) | - | - | 0 | - | - | - | -
CN1c2ccc(-c3cccc(F)c3)cc2[C@H]2[C@H](CCN2C(=O)C2CC2)[C@@H]1CO | 0 | 117 | - | 102 | 0 | 0 | ?
N#Cc1cccc(-c2ccc([C@H]3[C@H](CO)N4CCCCN(S(=O)(=O)c5ccccc5)C[C@@H]34)cc2)c1 | 0 | 0 | - | - | - | - | -
O=C(NC1CCCC1)N1CCCCN2[C@H](CO)[C@H](c3ccc(-c4ccccc4)cc3)[C@@H]2C1 | 0 | 112.7 | - | 113.4 | 0 | 0 | 63.0
CS(=O)(=O)N(CC(=O)Nc1cccc([N+](=O)[O-])c1)Cc1ccc(Cl)cc1 | - | - | 0 | - | - | - | -
Cc1cccc(S(=O)(=O)N2CCCCN3[C@@H](CO)[C@H](c4ccc(-c5ccccc5)cc4)[C@@H]3C2)c1 | - | 0 | - | - | - | - | -
COc1ccc([N+](=O)[O-])cc1NC(=O)C1(c2ccc(OC)c(OC)c2)CCCCC1 | - | - | 0 | - | - | - | -
CCOC(=O)CN(C)C1=NS(=O)(=O)c2ccccc21 | - | - | 0 | - | - | - | -
O=C(NCCCn1ccnc1)c1ccccc1I | - | - | 0 | - | - | - | -
CC(=O)NC[C@H]1[C@@H](c2ccc(-c3cccc(F)c3)cc2)[C@@H](CO)N1C(=O)C1CC1 | 0 | - | - | - | - | - | -
CCS(=O)(=O)N1CCCCN2[C@@H](CO)[C@@H](c3ccc(-c4ccccc4F)cc3)[C@@H]2C1 | 0 | 106 | - | 0 | 0 | 0 | 57
C[C@@H]1CN([C@H](C)CO)C(=O)c2cc(NC(=O)Nc3cccc4ccccc34)ccc2O[C@@H]1CN(C)Cc1ccc(Cl)c(Cl)c1 | 0 | ? | 0 | 0 | 0 | 36 | 25
Cc1ccc(S(=O)(=O)Nc2ccc3c(c2)C(=O)N([C@@H](C)CO)C[C@@H](C)[C@H](CN(C)C(=O)Nc2ccc(C(F)(F)F)cc2)OCCCC[C@@H](C)O3)cc1 | 0 | 100 | 0 | 102 | 113 | 0 | 36
CN1c2ccc(-c3ccc(F)cc3)cc2[C@@H]2[C@@H](CCN2C(=O)C2CCOCC2)[C@H]1CO | 0 | 105 | - | 105 | 0 | 0 | 0
Cc1ccc(S(=O)(=O)N(C)C[C@@H]2OCCCC[C@H](C)Oc3ccc(NS(=O)(=O)c4ccc(Cl)cc4)cc3C(=O)N([C@@H](C)CO)C[C@H]2C)cc1 | 0 | 106.3 | 0 | 102.5 | 0 | 0 | 0
COc1cc(NC(=O)COc2ccc(Br)cc2)ccc1NC(=O)c1cc2ccccc2o1 | - | - | 0 | - | - | - | -
COc1cccc(-c2ccc([C@@H]3[C@@H](C#N)N(C(=O)Cc4ccncc4)[C@@H]3CO)cc2)c1 | 0 | 0 | - | - | - | - | -
CN1C(=O)c2cc(NC(=O)c3ccc(F)c(F)c3)ccc2OC[C@@H]2O[C@H](CC(=O)N[C@H]3CCN(Cc4ccccc4)C3)CC[C@H]21 | 0 | 111.3 | - | 98.7 | 0 | 0 | 0
C[C@@H]1CCCCO[C@H](CN(C)CC2CCCCC2)[C@H](C)CN([C@@H](C)CO)C(=O)c2cc(NC(=O)Nc3ccc(F)cc3)ccc2O1 | 0 | 120 | - | 97 | 114 | 54 | 103
COc1ccccc1C(=O)N(Cc1nnc2c3ccccc3c(C)nn12)c1ccccc1 | - | - | 0 | - | - | - | -
O=C(NC1CCCC1)N1CCCCN2[C@H](CO)[C@H](c3ccc(-c4ccncc4)cc3)[C@H]2C1 | 0 | 0 | - | - | - | - | -
Cc1ccccc1N(CC(=O)Nc1cccc2ccccc12)S(C)(=O)=O | - | - | 0 | - | - | - | -
CCCC#Cc1ccc2c(c1)O[C@H](CN(C)C(=O)NCCC)[C@@H](C)CN([C@H](C)CO)S2(=O)=O | 0 | 0 | 0 | - | - | - | -
COC(=O)CCCCCCC(=O)N/N=C/[C@@H](O)[C@@H](O)[C@H](O)[C@H](O)CO | - | - | 0 | - | - | - | -
SMILES | KDM4C inh | T cruzi growth-1 | IDH1 R132H inh | T cruzi growth-2 | T cruzi growth-3 | 3T3 cytotox | 3T3 cytotox 2
Cc1nnc(SCC2=NN(c3nc4ccccc4s3)C(=O)C2)s1 | - | - | 0 | - | - | - | -
CC1(C)COC(/C=C(\N)c2ccc(Br)cc2)=N1 | - | - | 0 | - | - | - | -
COc1cccc(C#Cc2ccc([C@H]3[C@@H](CO)N(C(=O)C4CCC4)[C@H]3C#N)cc2)c1 | 0 | 0 | 0 | - | - | - | -
C[C@@H]1CN([C@@H](C)CO)S(=O)(=O)c2ccc(-c3cccnc3)cc2O[C@@H]1CN(C)Cc1cccnc1 | 0 | 0 | - | - | - | - | -
C[C@@H]1CN([C@H](C)CO)C(=O)c2cc(NC(=O)C3CC3)ccc2O[C@H]1CN(C)Cc1ccc(-c2ccccc2)cc1 | 0 | 0 | 0 | - | - | - | -
Cc1cc(C(=O)Nc2cccc3c2O[C@H](CN(C)Cc2ccc(C(=O)Nc4ccccc4N)cc2)[C@@H](C)CN([C@@H](C)CO)C3=O)n(C)n1 | 0 | 106 | - | 106 | 0 | 0 | 0
Cc1ccc(OCC(=O)Nc2ccc3oc(-c4ccc(F)cc4)nc3c2)cc1C | - | - | 0 | - | - | - | -
CC(C)NC(=O)N(C)C[C@H]1OCCCC[C@@H](C)Oc2ccc(NC(=O)c3ccncc3)cc2C(=O)N([C@H](C)CO)C[C@@H]1C | 0 | 95.7 | 0 | 0 | 0 | 0 | 0
CCCNC(=O)C[C@H]1C[C@H]2c3cc(NC(=O)Nc4ccc(OC)cc4)ccc3O[C@H]2[C@@H](CO)O1 | 0 | 0 | 0 | - | - | - | -
C[C@@H]1CN([C@@H](C)CO)C(=O)c2cc(NC(=O)Nc3cccc4ccccc34)ccc2O[C@@H](C)CCCCO[C@@H]1CN(C)Cc1ccncc1 | 0 | 0 | - | - | - | - | -
COc1ccccc1C#Cc1ccc2c(c1)O[C@@H](CN(C)C)[C@@H](C)CN([C@@H](C)CO)S2(=O)=O | 0 | - | 0 | - | - | - | -
C[C@@H]1CN([C@H](C)CO)C(=O)c2cccc(NC(=O)c3ccncc3)c2O[C@H]1CN(C)Cc1ccc(-c2ccccc2)cc1 | 0 | 107 | - | 0 | 0 | 50 | 41
Cc1nc(SCC(=O)c2ccccc2)c2sc3nc4c(cc3c2n1)COC(C)(C)C4 | - | - | 0 | - | - | - | -
C[C@@H]1CN([C@H](C)CO)C(=O)c2cc(NC(=O)Nc3cccc4ccccc34)ccc2O[C@@H](C)CCCCO[C@@H]1CN(C)Cc1ccc(C(=O)O)cc1 | 0 | 0 | - | - | - | - | -
C[C@H]1CN([C@@H](C)CO)C(=O)c2cc(C#CC3CCCCC3)cnc2O[C@@H]1CN(C)C(=O)NC1CCCC1 | 0 | 0 | 0 | - | - | - | -

Screening data from PubChem BioAssay.
